In ChEMBL document CHEMBL4400581, “First Example of Catalytic Synthesis of Difurazanohexahydrohexaazapyrenes and in Vitro Study of Their Antitumor Activity” (2019):

Legend:
[1] = system: Jurkat; assay: Cytotoxicity against human Jurkat cells by MTT assay; type: functional
Method in brief: (§1)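 Cytotoxicity was measured by MTT assay across a range of concentrations in human tumour lines, with etoposide as the reference drug. Results are expressed as CC50.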

[2] = system: HeLa; assay: Cytotoxicity against human HeLa cells by MTT assay; type: functional; method in brief: as §1
[3] = system: K562; assay: Cytotoxicity against human K562 cells by MTT assay; type: functional; method in brief: as §1
[4] = system: U-937; assay: Cytotoxicity against human U937 cells by MTT assay; type: functional; method in brief: as §1
[5] = system: U-937; assay: Cell cycle arrest in human U937 cells assessed as accumulation at S phase at 0.025 uM measured after 24 hrs by propidium iodide staining based assay (reference value: 45.88%); type: functional
Method in brief: (§2)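 U937 cells were exposed to the test agent at 0.2, 0.1, 0.05 or 0.025 μM for 24 h alongside an untreated control. DNA content was measured by propidium iodide staining and flow cytometry, giving the G0/G1, S and G2+M fractions and the hypodiploid pre-G0 (sub-G1) population. Values are means ± SD of three independent experiments, compared with control (p < 0.05, p < 0.01).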

[6] = system: U-937; assay: Cell cycle arrest in human U937 cells assessed as accumulation at G2/G1 phase at 0.1 uM measured after 24 hrs by propidium iodide staining based assay (reference value: 1.98%); type: functional
[7] = system: U-937; assay: Induction of apoptosis in human U937 cells measured after 24 hrs by Annexin alexa fluor 488/7AAD staining based flow cytometry; type: functional, cell-based
Method in brief: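 Treated U937 cells were stained with annexin V Alexa Fluor 488 and 7AAD. Fluorescence intensity was read by flow cytometry, with etoposide run as the reference drug.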

[8] = system: U-937; assay: Induction of apoptosis in human U937 cells assessed as live cells at 0.1 uM measured after 24 hrs by Annexin alexa fluor 488/7AAD staining based flow cytometry (reference value: 98.31%); type: functional
[9] = system: U-937; assay: Cell cycle arrest in human U937 cells assessed as accumulation at G2 phase at 0.025 uM measured after 24 hrs by propidium iodide staining based assay (reference value: 10.7%); type: functional; method in brief: as §2
[10] = system: U-937; assay: Induction of apoptosis in human U937 cells assessed as live cells at 0.025 uM measured after 24 hrs by Annexin alexa fluor 488/7AAD staining based flow cytometry (reference value: 98.31%); type: functional
[11] = system: U-937; assay: Induction of apoptosis in human U937 cells assessed as necrotic cells at 0.05 uM measured after 24 hrs by Annexin alexa fluor 488/7AAD staining based flow cytometry (reference value: 0.19%); type: functional
[12] = system: U-937; assay: Cell cycle arrest in human U937 cells assessed as accumulation at super-G2 phase at 0.2 uM measured after 24 hrs by propidium iodide staining based assay (reference value: 0.45%); type: functional
[13] = system: U-937; assay: Cell cycle arrest in human U937 cells assessed as accumulation at S phase at 0.05 uM measured after 24 hrs by propidium iodide staining based assay (reference value: 45.88%); type: functional; method in brief: as §2
[14] = system: U-937; assay: Cell cycle arrest in human U937 cells assessed as accumulation at sub-G1 phase at 0.025 uM measured after 24 hrs by propidium iodide staining based assay (reference value: 0.01%); type: functional; method in brief: as §2
[15] = system: U-937; assay: Induction of apoptosis in human U937 cells assessed as necrotic cells at 0.025 uM measured after 24 hrs by Annexin alexa fluor 488/7AAD staining based flow cytometry (reference value: 0.19%); type: functional
[16] = system: U-937; assay: Cell cycle arrest in human U937 cells assessed as accumulation at sub-G1 phase at 0.1 uM measured after 24 hrs by propidium iodide staining based assay (reference value: 0.01%); type: functional; method in brief: as §2
[17] = system: U-937; assay: Cell cycle arrest in human U937 cells assessed as accumulation at G2/G1 phase at 0.05 uM measured after 24 hrs by propidium iodide staining based assay (reference value: 1.98%); type: functional
[18] = system: U-937; assay: Cell cycle arrest in human U937 cells assessed as accumulation at sub-G1 phase at 0.05 uM measured after 24 hrs by propidium iodide staining based assay (reference value: 0.01%); type: functional; method in brief: as §2
[19] = system: U-937; assay: Cell cycle arrest in human U937 cells assessed as accumulation at G2/G1 phase at 0.2 uM measured after 24 hrs by propidium iodide staining based assay (reference value: 1.98%); type: functional
[20] = system: U-937; assay: Cell cycle arrest in human U937 cells assessed as accumulation at S phase at 0.1 uM measured after 24 hrs by propidium iodide staining based assay (reference value: 45.88%); type: functional; method in brief: as §2
[21] = system: U-937; assay: Cell cycle arrest in human U937 cells assessed as accumulation at super-G2 phase at 0.05 uM measured after 24 hrs by propidium iodide staining based assay (reference value: 0.45%); type: functional
[22] = system: U-937; assay: Induction of apoptosis in human U937 cells assessed as live cells at 0.2 uM measured after 24 hrs by Annexin alexa fluor 488/7AAD staining based flow cytometry (reference value: 98.31%); type: functional
[23] = system: U-937; assay: Cell cycle arrest in human U937 cells assessed as accumulation at super-G2 phase at 0.025 uM measured after 24 hrs by propidium iodide staining based assay (reference value: 0.45%); type: functional
[24] = system: U-937; assay: Cell cycle arrest in human U937 cells assessed as accumulation at G1 phase at 0.2 uM measured after 24 hrs by propidium iodide staining based assay (reference value: 41.98%); type: functional; method in brief: as §2
[25] = system: U-937; assay: Cell cycle arrest in human U937 cells assessed as accumulation at G1 phase at 0.1 uM measured after 24 hrs by propidium iodide staining based assay (reference value: 41.98%); type: functional; method in brief: as §2
[26] = system: U-937; assay: Cell cycle arrest in human U937 cells assessed as accumulation at S phase at 0.2 uM measured after 24 hrs by propidium iodide staining based assay (reference value: 45.88%); type: functional; method in brief: as §2
[27] = system: U-937; assay: Cell cycle arrest in human U937 cells assessed as accumulation at G2 phase at 0.1 uM measured after 24 hrs by propidium iodide staining based assay (reference value: 10.7%); type: functional; method in brief: as §2
[28] = system: U-937; assay: Cell cycle arrest in human U937 cells assessed as accumulation at G1 phase at 0.025 uM measured after 24 hrs by propidium iodide staining based assay (reference value: 41.98%); type: functional; method in brief: as §2
[29] = system: U-937; assay: Cell cycle arrest in human U937 cells assessed as accumulation at G2 phase at 0.2 uM measured after 24 hrs by propidium iodide staining based assay (reference value: 10.7%); type: functional; method in brief: as §2
[30] = system: U-937; assay: Cell cycle arrest in human U937 cells assessed as accumulation at G2/G1 phase at 0.025 uM measured after 24 hrs by propidium iodide staining based assay (reference value: 1.98%); type: functional
[31] = system: U-937; assay: Induction of apoptosis in human U937 cells assessed as late apoptotic cells at 0.025 uM measured after 24 hrs by Annexin alexa fluor 488/7AAD staining based flow cytometry (reference value: 0.05%); type: functional
[32] = system: U-937; assay: Cell cycle arrest in human U937 cells assessed as accumulation at G2 phase at 0.05 uM measured after 24 hrs by propidium iodide staining based assay (reference value: 10.7%); type: functional; method in brief: as §2
[33] = system: U-937; assay: Induction of apoptosis in human U937 cells assessed as necrotic cells at 0.1 uM measured after 24 hrs by Annexin alexa fluor 488/7AAD staining based flow cytometry (reference value: 0.19%); type: functional
[34] = system: U-937; assay: Induction of apoptosis in human U937 cells assessed as late apoptotic cells at 0.1 uM measured after 24 hrs by Annexin alexa fluor 488/7AAD staining based flow cytometry (reference value: 0.05%); type: functional
[35] = system: U-937; assay: Induction of apoptosis in human U937 cells assessed as early apoptotic cells at 0.05 uM measured after 24 hrs by Annexin alexa fluor 488/7AAD staining based flow cytometry (reference value: 1.45%); type: functional
[36] = system: U-937; assay: Induction of apoptosis in human U937 cells assessed as early apoptotic cells at 0.1 uM measured after 24 hrs by Annexin alexa fluor 488/7AAD staining based flow cytometry (reference value: 1.45%); type: functional
[37] = system: U-937; assay: Induction of apoptosis in human U937 cells assessed as late apoptotic cells at 0.05 uM measured after 24 hrs by Annexin alexa fluor 488/7AAD staining based flow cytometry (reference value: 0.05%); type: functional
[38] = system: U-937; assay: Induction of apoptosis in human U937 cells assessed as late apoptotic cells at 0.2 uM measured after 24 hrs by Annexin alexa fluor 488/7AAD staining based flow cytometry (reference value: 0.05%); type: functional
[39] = system: U-937; assay: Induction of apoptosis in human U937 cells assessed as live cells at 0.05 uM measured after 24 hrs by Annexin alexa fluor 488/7AAD staining based flow cytometry (reference value: 98.31%); type: functional
[40] = system: U-937; assay: Induction of apoptosis in human U937 cells assessed as necrotic cells at 0.2 uM measured after 24 hrs by Annexin alexa fluor 488/7AAD staining based flow cytometry (reference value: 0.19%); type: functional
[41] = system: U-937; assay: Cell cycle arrest in human U937 cells assessed as accumulation at sub-G1 phase at 0.2 uM measured after 24 hrs by propidium iodide staining based assay (reference value: 0.01%); type: functional; method in brief: as §2
[42] = system: U-937; assay: Induction of apoptosis in human U937 cells assessed as early apoptotic cells at 0.2 uM measured after 24 hrs by Annexin alexa fluor 488/7AAD staining based flow cytometry (reference value: 1.45%); type: functional
[43] = system: U-937; assay: Induction of apoptosis in human U937 cells assessed as early apoptotic cells at 0.025 uM measured after 24 hrs by Annexin alexa fluor 488/7AAD staining based flow cytometry (reference value: 1.45%); type: functional
[44] = system: U-937; assay: Cell cycle arrest in human U937 cells assessed as accumulation at G1 phase at 0.05 uM measured after 24 hrs by propidium iodide staining based assay (reference value: 41.98%); type: functional; method in brief: as §2
[45] = system: U-937; assay: Cell cycle arrest in human U937 cells assessed as accumulation at super-G2 phase at 0.1 uM measured after 24 hrs by propidium iodide staining based assay (reference value: 0.45%); type: functional

## C1CCC(N2CN3c4nonc4N4CN(C5CCCCC5)CN5c6nonc6N(C2)C3C45)CC1 (stereo not given)
[1]
  Activity: Dose-dependent effect
  CC50: 530 nM
[2]
  Activity: Dose-dependent effect
  CC50: 1040 nM
[3]
  Activity: Dose-dependent effect
  CC50: 590 nM
[4]
  Activity: Dose-dependent effect
  CC50: 540 nM

## C1CC2CC1CC2N1CN2c3nonc3N3CN(C4CC5CCC4C5)CN4c5nonc5N(C1)C2C34 (stereo not given)
[5]
  Activity: 48.65%
[6]
  Activity: 1.98%
[7]
  Activity: Dose-dependent effect
[8]
  Activity: 42.25%
[9]
  Activity: 4.11%
[10]
  Activity: 71.74%
[11]
  Activity: 1.4%
[12]
  Activity: 1.38%
[13]
  Activity: 41.7%
[14]
  Activity: 6.37%
[15]
  Activity: 1.28%
[16]
  Activity: 16.73%
[17]
  Activity: 1.93%
[1]
  Activity: Dose-dependent effect
  CC50: 160 nM
[18]
  Activity: 11.01%
[19]
  Activity: 1.91%
[20]
  Activity: 32.87%
[21]
  Activity: 2.07%
[22]
  Activity: 23.18%
[23]
  Activity: 2.28%
[24]
  Activity: 17.74%
[2]
  Activity: Dose-dependent effect
  CC50: 320 nM
[25]
  Activity: 34.01%
[26]
  Activity: 38.89%
[27]
  Activity: 2.83%
[28]
  Activity: 35.15%
[29]
  Activity: 3.12%
[30]
  Activity: 1.98%
[31]
  Activity: 16.54%
[32]
  Activity: 3.29%
[33]
  Activity: 1.31%
[34]
  Activity: 40.93%
[35]
  Activity: 10.94%
[36]
  Activity: 15.52%
[3]
  Activity: Dose-dependent effect
  CC50: 210 nM
[37]
  Activity: 27.01%
[38]
  Activity: 53.07%
[39]
  Activity: 60.65%
[40]
  Activity: 4.4%
[41]
  Activity: 20.66%
[42]
  Activity: 19.35%
[43]
  Activity: 10.44%
[4]
  Activity: Dose-dependent effect
  CC50: 110 nM
[44]
  Activity: 30.09%
[45]
  Activity: 0.94%

## C1CCCC(N2CN3c4nonc4N4CN(C5CCCCCCC5)CN5c6nonc6N(C2)C3C45)CCC1 (stereo not given)
[1]
  Activity: Dose-dependent effect
  CC50: 620 nM
[2]
  Activity: Dose-dependent effect
  CC50: 1370 nM
[3]
  Activity: Dose-dependent effect
  CC50: 740 nM
[4]
  Activity: Dose-dependent effect
  CC50: 580 nM
